# Test system: Fibroblast
# Experiment: Multiplex assay against human fibroblast
# Assay type: toxicity, cell-based
# Procedure, shortened: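 Tubulin, mitochondrial-mass and membrane-permeability phenotypes are per cents of healthy-nucleus cells. Cells were gated by CellPathfinder machine learning into Hoechst high-intensity objects or normal cells, normal cells into healthy, pyknosed or fragmented nuclei, and pyknosed cells into mitotic or apoptotic. Before that, live cells stained at seeding with Hoechst33342, BioTracker Green Microtubule Cytoskeleton Dye, MitoTracker Red and Annexin V Alexa Fluor 680 were imaged on a CQ1 microscope at 37°C and 5% CO2 after compound addition.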
# [1] = 12 h, 1 µM, compound concentration 1 uM, replicate 1
# [2] = 12 h, 1 µM, compound concentration 1 uM, replicate 2
# [3] = 12 h, 10 µM, compound concentration 10 uM, replicate 1
# [4] = 12 h, 10 µM, compound concentration 10 uM, replicate 2
# [5] = 24 h, 1 µM, compound concentration 1 uM, replicate 1
# [6] = 24 h, 1 µM, compound concentration 1 uM, replicate 2
# [7] = 24 h, 10 µM, compound concentration 10 uM, replicate 1
# [8] = 24 h, 10 µM, compound concentration 10 uM, replicate 2
# [9] = 48 h, 1 µM, compound concentration 1 uM, replicate 1
# [10] = 48 h, 1 µM, compound concentration 1 uM, replicate 2
# [11] = 48 h, 10 µM, compound concentration 10 uM, replicate 1
# [12] = 48 h, 10 µM, compound concentration 10 uM, replicate 2
smiles,measurement,setting,value
O=C(NCC(=O)N1CC[C@H](N[C@H]2CC[C@@](O)(c3ccc(-c4ncccn4)cn3)CC2)C1)c1cccc(C(F)(F)F)c1 [PF-4136309],Population Apoptotic (%),[1],53%
same,Population Fragmented Nuclei (%),[1],13%
same,Population Healthy Nuclei (%),[1],63%
same,Population Hoechst High Intensity Objects (%),[1],2%
same,Population Membrane Permeable-Phenotype (%),[1],1%
same,Population Mitochondria Different-Phenotype (%),[1],4%
same,Population Mitotic Cells (%),[1],46%
same,Population Normal (%),[1],97%
same,Population Pyknosed Nuclei (%),[1],23%
same,Population Tubulin-Different-Phenotype (%),[1],28%
same,Total Cell Count,[1],142
same,Population Apoptotic (%),[2],22%
same,Population Fragmented Nuclei (%),[2],25%
same,Population Healthy Nuclei (%),[2],52%
same,Population Hoechst High Intensity Objects (%),[2],5%
same,Population Membrane Permeable-Phenotype (%),[2],13%
same,Population Mitochondria Different-Phenotype (%),[2],7%
same,Population Mitotic Cells (%),[2],77%
same,Population Normal (%),[2],94%
same,Population Pyknosed Nuclei (%),[2],21%
same,Population Tubulin-Different-Phenotype (%),[2],60%
same,Total Cell Count,[2],152
same,Population Apoptotic (%),[3],60%
same,Population Fragmented Nuclei (%),[3],18%
same,Population Healthy Nuclei (%),[3],69%
same,Population Hoechst High Intensity Objects (%),[3],2%
same,Population Membrane Permeable-Phenotype (%),[3],0%
same,Population Mitochondria Different-Phenotype (%),[3],11%
same,Population Mitotic Cells (%),[3],40%
same,Population Normal (%),[3],97%
same,Population Pyknosed Nuclei (%),[3],12%
same,Population Tubulin-Different-Phenotype (%),[3],46%
same,Total Cell Count,[3],210
same,Population Apoptotic (%),[4],25%
same,Population Fragmented Nuclei (%),[4],24%
same,Population Healthy Nuclei (%),[4],52%
same,Population Hoechst High Intensity Objects (%),[4],5%
same,Population Membrane Permeable-Phenotype (%),[4],4%
same,Population Mitochondria Different-Phenotype (%),[4],6%
same,Population Mitotic Cells (%),[4],75%
same,Population Normal (%),[4],94%
same,Population Pyknosed Nuclei (%),[4],23%
same,Population Tubulin-Different-Phenotype (%),[4],44%
same,Total Cell Count,[4],128
same,Population Apoptotic (%),[5],61%
same,Population Fragmented Nuclei (%),[5],14%
same,Population Healthy Nuclei (%),[5],60%
same,Population Hoechst High Intensity Objects (%),[5],2%
same,Population Membrane Permeable-Phenotype (%),[5],1%
same,Population Mitochondria Different-Phenotype (%),[5],4%
same,Population Mitotic Cells (%),[5],38%
same,Population Normal (%),[5],97%
same,Population Pyknosed Nuclei (%),[5],25%
same,Population Tubulin-Different-Phenotype (%),[5],32%
same,Total Cell Count,[5],139
same,Population Apoptotic (%),[6],45%
same,Population Fragmented Nuclei (%),[6],33%
same,Population Healthy Nuclei (%),[6],52%
same,Population Hoechst High Intensity Objects (%),[6],4%
same,Population Membrane Permeable-Phenotype (%),[6],16%
same,Population Mitochondria Different-Phenotype (%),[6],1%
same,Population Mitotic Cells (%),[6],55%
same,Population Normal (%),[6],95%
same,Population Pyknosed Nuclei (%),[6],14%
same,Population Tubulin-Different-Phenotype (%),[6],52%
same,Total Cell Count,[6],148
same,Population Apoptotic (%),[7],36%
same,Population Fragmented Nuclei (%),[7],15%
same,Population Healthy Nuclei (%),[7],72%
same,Population Hoechst High Intensity Objects (%),[7],3%
same,Population Membrane Permeable-Phenotype (%),[7],0%
same,Population Mitochondria Different-Phenotype (%),[7],10%
same,Population Mitotic Cells (%),[7],63%
same,Population Normal (%),[7],96%
same,Population Pyknosed Nuclei (%),[7],11%
same,Population Tubulin-Different-Phenotype (%),[7],34%
same,Total Cell Count,[7],203
same,Population Apoptotic (%),[8],30%
same,Population Fragmented Nuclei (%),[8],29%
same,Population Healthy Nuclei (%),[8],48%
same,Population Hoechst High Intensity Objects (%),[8],2%
same,Population Membrane Permeable-Phenotype (%),[8],6%
same,Population Mitochondria Different-Phenotype (%),[8],4%
same,Population Mitotic Cells (%),[8],70%
same,Population Normal (%),[8],97%
same,Population Pyknosed Nuclei (%),[8],22%
same,Population Tubulin-Different-Phenotype (%),[8],52%
same,Total Cell Count,[8],139
same,Population Apoptotic (%),[9],58%
same,Population Fragmented Nuclei (%),[9],26%
same,Population Healthy Nuclei (%),[9],49%
same,Population Hoechst High Intensity Objects (%),[9],2%
same,Population Membrane Permeable-Phenotype (%),[9],2%
same,Population Mitochondria Different-Phenotype (%),[9],2%
same,Population Mitotic Cells (%),[9],41%
same,Population Normal (%),[9],97%
same,Population Pyknosed Nuclei (%),[9],24%
same,Population Tubulin-Different-Phenotype (%),[9],27%
same,Total Cell Count,[9],149
same,Population Apoptotic (%),[10],50%
same,Population Fragmented Nuclei (%),[10],36%
same,Population Hoechst High Intensity Objects (%),[10],4%
same,Population Membrane Permeable-Phenotype (%),[10],7%
same,Population Mitochondria Different-Phenotype (%),[10],4%
same,Population Mitotic Cells (%),[10],50%
same,Population Normal (%),[10],95%
same,Population Pyknosed Nuclei (%),[10],13%
same,Population Tubulin-Different-Phenotype (%),[10],46%
same,Total Cell Count,[10],137
same,Population Apoptotic (%),[11],47%
same,Population Fragmented Nuclei (%),[11],18%
same,Population Healthy Nuclei (%),[11],72%
same,Population Hoechst High Intensity Objects (%),[11],6%
same,Population Membrane Permeable-Phenotype (%),[11],0%
same,Population Mitochondria Different-Phenotype (%),[11],15%
same,Population Mitotic Cells (%),[11],52%
same,Population Normal (%),[11],93%
same,Population Pyknosed Nuclei (%),[11],9%
same,Population Tubulin-Different-Phenotype (%),[11],47%
same,Total Cell Count,[11],195
same,Population Apoptotic (%),[12],63%
same,Population Fragmented Nuclei (%),[12],31%
same,Population Healthy Nuclei (%),[12],52%
same,Population Membrane Permeable-Phenotype (%),[12],6%
same,Population Mitochondria Different-Phenotype (%),[12],6%
same,Population Mitotic Cells (%),[12],36%
same,Population Pyknosed Nuclei (%),[12],15%
same,Population Tubulin-Different-Phenotype (%),[12],54%
same,Total Cell Count,[12],129

# Source: ChEMBL document CHEMBL5058577, “EUbOPEN Chemogenomics Library 2 (Multiplex)” (2022)
